Assay results reported in ChEMBL document CHEMBL1208724, “A new group of oxime carbamates as reversible inhibitors of fatty acid amide hydrolase” (Bioorg Med Chem Lett, 2010).
One block for each compound: values may come before it. Active and inactive are the calls of the source. The rule behind the calls is not given here.

Experiments:
[1] = biological target: T1, Fatty-acid amide hydrolase 1 (Mus musculus, UniProt O08914); assay: Inhibition of mouse brain FAAH assessed as conversion of [3H-ethanolamine]AEA to [3H]ethanolamine by scintillation counting
T1 sequence (O08914 whole entry): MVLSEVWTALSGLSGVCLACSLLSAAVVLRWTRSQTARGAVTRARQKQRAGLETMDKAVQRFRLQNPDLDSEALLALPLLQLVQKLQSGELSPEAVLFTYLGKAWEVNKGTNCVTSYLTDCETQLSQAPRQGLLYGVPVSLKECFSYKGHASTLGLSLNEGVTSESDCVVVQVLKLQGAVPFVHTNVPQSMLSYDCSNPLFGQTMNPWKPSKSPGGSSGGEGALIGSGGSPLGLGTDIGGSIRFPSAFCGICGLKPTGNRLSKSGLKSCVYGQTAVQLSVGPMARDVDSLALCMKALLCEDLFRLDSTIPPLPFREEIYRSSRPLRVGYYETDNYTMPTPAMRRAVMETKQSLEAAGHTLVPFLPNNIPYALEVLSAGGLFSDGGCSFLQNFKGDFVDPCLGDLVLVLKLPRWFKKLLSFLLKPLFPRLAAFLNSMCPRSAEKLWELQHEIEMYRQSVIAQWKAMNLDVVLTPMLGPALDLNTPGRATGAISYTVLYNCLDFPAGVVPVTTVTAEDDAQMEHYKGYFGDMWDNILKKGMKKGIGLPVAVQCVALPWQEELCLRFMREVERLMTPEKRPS

[2] = biological target: 5-hydroxytryptamine receptor 1B (Rattus norvegicus, UniProt P28564); assay: Displacement of [125I]CYP from 5HT1B receptor expressed in rat cerebral cortex; type: tissue-based
Chain of 5-hydroxytryptamine receptor 1B (P28564 whole entry): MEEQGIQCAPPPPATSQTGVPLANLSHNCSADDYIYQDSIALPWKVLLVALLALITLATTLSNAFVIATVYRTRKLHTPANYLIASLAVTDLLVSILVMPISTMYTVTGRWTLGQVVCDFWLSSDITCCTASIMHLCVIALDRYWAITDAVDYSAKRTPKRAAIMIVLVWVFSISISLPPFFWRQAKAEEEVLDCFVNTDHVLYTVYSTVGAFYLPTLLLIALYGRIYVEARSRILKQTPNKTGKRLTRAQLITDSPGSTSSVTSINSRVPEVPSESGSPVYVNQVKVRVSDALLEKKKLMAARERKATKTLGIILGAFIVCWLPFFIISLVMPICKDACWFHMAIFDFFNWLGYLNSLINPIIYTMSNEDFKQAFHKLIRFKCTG

[3] = biological target: Type-1 angiotensin II receptor (Homo sapiens, UniProt P30556); assay: Displacement of [125I][Sar1,Ile8]-AT II from human recombinant AT1 receptor expressed in HEK293 cells; type: cell-based
[4] = Displacement of [3H]flunitrazepam from BZD receptor in rat cerebral cortex; type: tissue-based
[5] = biological target: 5-hydroxytryptamine receptor 3A (Homo sapiens, UniProt P46098); assay: Displacement of [3H]BRL 43694 from human recombinant 5HT3 receptor expressed in CHO cells; type: cell-based
[6] = biological target: Melatonin receptor type 1A (Homo sapiens, UniProt P48039); assay: Displacement of [125I]2-iodomelatonin from human recombinant MT1 receptor expressed in CHO cells; type: cell-based
D(1A) dopamine receptor = D(1A) dopamine receptor (Homo sapiens, UniProt P21728); assay: Displacement of [3H]SCH 23390 from human recombinant dopamine D1 receptor expressed in CHO cells; type: cell-based
[7] = biological target: Kappa-type opioid receptor (Rattus norvegicus, UniProt P34975); assay: Displacement of [3H]U69593 from rat recombinant kappa opioid receptor expressed in CHO cells; type: cell-based
[8] = Displacement of [3H]GABA from GABA receptor in rat cerebral cortex; type: tissue-based
[9] = biological target: Beta-2 adrenergic receptor (Homo sapiens, UniProt P07550); assay: Displacement of [3H](-)CGP 12177 from human recombinant beta2 receptor expressed in CHO cells; type: cell-based
Chain of Beta-2 adrenergic receptor (P07550 whole entry): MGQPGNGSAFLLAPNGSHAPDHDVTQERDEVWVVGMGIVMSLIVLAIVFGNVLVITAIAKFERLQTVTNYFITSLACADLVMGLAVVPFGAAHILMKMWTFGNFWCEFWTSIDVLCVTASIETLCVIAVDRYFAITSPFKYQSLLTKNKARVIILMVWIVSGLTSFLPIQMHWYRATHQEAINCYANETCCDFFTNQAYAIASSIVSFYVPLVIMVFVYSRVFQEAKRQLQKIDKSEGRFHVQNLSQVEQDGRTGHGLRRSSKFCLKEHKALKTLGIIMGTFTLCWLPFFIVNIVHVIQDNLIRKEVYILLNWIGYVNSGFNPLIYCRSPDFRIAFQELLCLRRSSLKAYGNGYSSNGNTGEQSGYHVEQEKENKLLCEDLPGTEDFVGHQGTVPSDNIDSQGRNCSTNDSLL

Adenosine receptor A1 = Adenosine receptor A1 (Homo sapiens, UniProt P30542); assay: Displacement of [3H]DPCPX from human recombinant A1 receptor expressed in CHO cells; type: cell-based
Chain of Adenosine receptor A1 (P30542 whole entry): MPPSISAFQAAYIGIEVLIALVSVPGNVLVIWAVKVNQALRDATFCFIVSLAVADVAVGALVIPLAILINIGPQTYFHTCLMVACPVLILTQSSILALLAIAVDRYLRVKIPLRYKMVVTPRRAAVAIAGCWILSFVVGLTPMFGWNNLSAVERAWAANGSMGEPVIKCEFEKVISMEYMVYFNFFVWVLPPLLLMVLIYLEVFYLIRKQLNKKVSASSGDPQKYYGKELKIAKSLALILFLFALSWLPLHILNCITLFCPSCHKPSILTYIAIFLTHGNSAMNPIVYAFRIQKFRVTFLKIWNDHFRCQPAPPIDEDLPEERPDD

[10] = biological target: Muscarinic acetylcholine receptor M3 (Homo sapiens, UniProt P20309); assay: Displacement of [3H]4-DAMP from human recombinant muscarinic M3 receptor expressed in CHO cells; type: cell-based
Galanin receptor type 2 = Galanin receptor type 2 (Homo sapiens, UniProt O43603); assay: Displacement of [125I]Galanin from human recombinant GAL2 receptor expressed in CHO cells; type: cell-based
[11] = biological target: 5-hydroxytryptamine receptor 5A (Homo sapiens, UniProt P47898); assay: Displacement of [3H]LSD from human recombinant 5HT5A receptor expressed in CHO cells; type: cell-based
Chain of 5-hydroxytryptamine receptor 5A (P47898 whole entry): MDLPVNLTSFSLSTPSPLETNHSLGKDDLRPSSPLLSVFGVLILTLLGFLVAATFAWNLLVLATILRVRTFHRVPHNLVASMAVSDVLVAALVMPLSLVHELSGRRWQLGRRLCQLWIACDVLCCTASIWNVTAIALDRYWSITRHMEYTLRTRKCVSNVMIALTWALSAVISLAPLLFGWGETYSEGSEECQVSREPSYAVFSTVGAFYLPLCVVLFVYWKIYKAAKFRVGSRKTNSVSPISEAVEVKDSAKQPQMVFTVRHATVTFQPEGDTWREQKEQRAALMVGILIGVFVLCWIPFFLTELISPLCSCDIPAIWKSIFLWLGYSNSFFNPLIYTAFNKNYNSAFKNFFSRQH

[12] = biological target: Sodium-dependent serotonin transporter (Homo sapiens, UniProt P31645); assay: Displacement of [3H]imipramine from human recombinant 5HT transporter expressed in CHO cells; type: cell-based
Endothelin-1 receptor = Endothelin-1 receptor (Homo sapiens, UniProt P25101); assay: Displacement of [125I]endothelin-1 from human recombinant ETA receptor expressed in CHO cells; type: cell-based
Histamine H1 receptor = Histamine H1 receptor (Homo sapiens, UniProt P35367); assay: Displacement of [3H]pyrilamine from human recombinant histamine H1 receptor expressed in HEK293 cells; type: cell-based
[13] = biological target: Neurotensin receptor type 1 (Homo sapiens, UniProt P30989); assay: Displacement of [125I]Tyr3-neurotensin from human recombinant NT1 receptor expressed in H recombinant CHO cells; type: cell-based
Melanocortin receptor 4 = Melanocortin receptor 4 (Homo sapiens, UniProt P32245); assay: Displacement of [125I]NDP-a-MSH from human recombinant MC4 receptor expressed in CHO cells; type: cell-based
[14] = biological target: Cholecystokinin receptor type A (Homo sapiens, UniProt P32238); assay: Displacement of [125I]CCK-8 from human recombinant CCKA receptor expressed in CHO cells; type: cell-based
Adenosine receptor A2a = Adenosine receptor A2a (Homo sapiens, UniProt P29274); assay: Displacement of [3H]CGS21680 from human recombinant A2A receptor expressed in HEK293 cells; type: cell-based
[15] = biological target: Voltage-gated L-type calcium channel (Rattus norvegicus, UniProt P22002+Q02485+P27732); assay: Displacement of [3H](-)D 888 from L-type calcium channel in rat cerebral cortex; type: tissue-based
[16] = Displacement of [125I]Tyr11-somatostatin-14 from human recombinant sst receptor expressed in AtT-20 cells; type: cell-based; conditions: att20
[17] = biological target: Beta-1 adrenergic receptor (Homo sapiens, UniProt P08588); assay: Displacement of [3H](-)CGP 12177 from human recombinant beta-1 receptor expressed in HEK293 cells; type: cell-based
Chain of Beta-1 adrenergic receptor (P08588 whole entry): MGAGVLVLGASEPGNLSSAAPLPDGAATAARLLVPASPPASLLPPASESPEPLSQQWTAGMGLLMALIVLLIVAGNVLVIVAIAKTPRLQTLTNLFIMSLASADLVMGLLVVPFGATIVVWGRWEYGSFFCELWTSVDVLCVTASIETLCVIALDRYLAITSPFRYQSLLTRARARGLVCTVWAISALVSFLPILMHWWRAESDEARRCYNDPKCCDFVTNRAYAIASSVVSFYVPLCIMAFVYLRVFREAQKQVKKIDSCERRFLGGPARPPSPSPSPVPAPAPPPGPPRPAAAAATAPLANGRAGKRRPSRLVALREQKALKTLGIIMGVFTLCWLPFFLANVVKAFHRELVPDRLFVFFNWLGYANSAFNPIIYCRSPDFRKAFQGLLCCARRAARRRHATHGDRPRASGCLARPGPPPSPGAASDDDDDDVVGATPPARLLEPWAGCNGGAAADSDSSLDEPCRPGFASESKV

[18] = biological target: Sodium-dependent dopamine transporter (Homo sapiens, UniProt Q01959); assay: Displacement of [3H]BTCP from human recombinant dopamine transporter expressed in CHO cells; type: cell-based
Substance-K receptor = Substance-K receptor (Homo sapiens, UniProt P21452); assay: Displacement of [125I]NKA from human recombinant NK2 receptor expressed in CHO cells; type: cell-based
[19] = biological target: Small conductance calcium-activated potassium channel protein 1 (Rattus norvegicus, UniProt P70606); assay: Displacement of [125I]apamin from SK+Ca channel in rat cerebral cortex; type: tissue-based
Chain of Small conductance calcium-activated potassium channel protein 1 (P70606 whole entry): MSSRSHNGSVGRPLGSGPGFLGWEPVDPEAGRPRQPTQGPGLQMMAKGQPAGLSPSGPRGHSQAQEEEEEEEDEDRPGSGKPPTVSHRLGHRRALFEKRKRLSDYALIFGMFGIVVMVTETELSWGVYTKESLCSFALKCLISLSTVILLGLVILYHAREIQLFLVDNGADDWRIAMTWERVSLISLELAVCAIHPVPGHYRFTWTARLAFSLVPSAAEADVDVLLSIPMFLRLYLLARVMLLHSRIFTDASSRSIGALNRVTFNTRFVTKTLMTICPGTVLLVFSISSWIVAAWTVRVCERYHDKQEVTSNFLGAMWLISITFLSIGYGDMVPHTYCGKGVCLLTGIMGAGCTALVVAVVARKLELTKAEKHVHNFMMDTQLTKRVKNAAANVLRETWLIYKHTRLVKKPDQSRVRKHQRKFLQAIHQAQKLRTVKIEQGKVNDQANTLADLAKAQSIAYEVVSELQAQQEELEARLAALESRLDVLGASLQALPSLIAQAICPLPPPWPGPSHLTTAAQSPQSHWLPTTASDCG

B2 bradykinin receptor = B2 bradykinin receptor (Homo sapiens, UniProt P30411); assay: Displacement of [3H]bradykinin from human recombinant bradykinin B2 receptor expressed in CHO cells; type: cell-based
Mu-type opioid receptor = Mu-type opioid receptor (Homo sapiens, UniProt P35372); assay: Displacement of [3H]DAMGO from human recombinant mu opioid receptor expressed in HEK293 cells; type: cell-based
[20] = biological target: N-acyl-phosphatidylethanolamine-hydrolyzing phospholipase D (Mus musculus, UniProt Q8BH82); assay: Inhibition of mouse NAPEPLD
Neuromedin-K receptor = Neuromedin-K receptor (Homo sapiens, UniProt P29371); assay: Displacement of [3H]SR 142801 from human recombinant NK3 receptor expressed in CHO cells; type: cell-based
Chain of Neuromedin-K receptor (P29371 whole entry): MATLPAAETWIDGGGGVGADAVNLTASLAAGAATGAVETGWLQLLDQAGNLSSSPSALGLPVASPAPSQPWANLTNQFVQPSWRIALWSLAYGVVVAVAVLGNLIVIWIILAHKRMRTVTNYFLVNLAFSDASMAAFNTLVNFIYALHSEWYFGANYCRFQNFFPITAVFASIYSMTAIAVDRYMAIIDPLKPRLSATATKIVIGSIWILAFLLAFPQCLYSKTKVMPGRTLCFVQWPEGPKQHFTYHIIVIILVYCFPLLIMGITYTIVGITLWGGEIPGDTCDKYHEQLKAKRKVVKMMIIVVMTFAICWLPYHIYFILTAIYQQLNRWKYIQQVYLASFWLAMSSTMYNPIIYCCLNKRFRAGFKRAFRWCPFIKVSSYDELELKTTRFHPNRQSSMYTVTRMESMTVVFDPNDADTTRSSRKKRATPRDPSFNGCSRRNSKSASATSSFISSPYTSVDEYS

[21] = biological target: Adrenergic receptor alpha-2 (Rattus norvegicus, UniProt P22086+P19328+P22909); assay: Displacement of [3H][…] from alpha2 receptor in rat cerebral cortex; type: tissue-based
[22] = biological target: 5-hydroxytryptamine receptor 1A (Homo sapiens, UniProt P08908); assay: Displacement of [3H]8-OH-DPAT from human recombinant 5HT1A receptor expressed in HEK293 cells; type: cell-based
[23] = Inhibition of mouse brain AMT
[24] = Displacement of [3H]DADLE from human recombinant delta 2 opioid receptor expressed in CHO cells; type: cell-based
Nociceptin receptor = Nociceptin receptor (Homo sapiens, UniProt P41146); assay: Displacement of [3H]nociceptin from human recombinant ORL1 receptor expressed in H recombinant HEK293 cells; type: cell-based
[25] = biological target: Fatty-acid amide hydrolase 1 (Mus musculus) (UniProt O08914); assay: Inhibition of mouse brain FAAH assessed as residual activity
Outline: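 FAAH was pre-incubated 20 min with an excess of inhibitor, then dialyzed 18 h at 4 °C against 20 mM Tris–HCl (pH 7.0). Residual activity was assayed before and after dialysis and compared with untreated controls. In a separate run, enzyme was pre-incubated with inhibitor at room temperature for 0–60 min before substrate turnover was measured. Values are means ± S.D. of three independent experiments.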

Vasopressin V1a receptor = Vasopressin V1a receptor (Homo sapiens, UniProt P37288); assay: Displacement of [3H]AVP from human recombinant V1a receptor expressed in H recombinant CHO cells; type: cell-based
Chain of Vasopressin V1a receptor (P37288 whole entry): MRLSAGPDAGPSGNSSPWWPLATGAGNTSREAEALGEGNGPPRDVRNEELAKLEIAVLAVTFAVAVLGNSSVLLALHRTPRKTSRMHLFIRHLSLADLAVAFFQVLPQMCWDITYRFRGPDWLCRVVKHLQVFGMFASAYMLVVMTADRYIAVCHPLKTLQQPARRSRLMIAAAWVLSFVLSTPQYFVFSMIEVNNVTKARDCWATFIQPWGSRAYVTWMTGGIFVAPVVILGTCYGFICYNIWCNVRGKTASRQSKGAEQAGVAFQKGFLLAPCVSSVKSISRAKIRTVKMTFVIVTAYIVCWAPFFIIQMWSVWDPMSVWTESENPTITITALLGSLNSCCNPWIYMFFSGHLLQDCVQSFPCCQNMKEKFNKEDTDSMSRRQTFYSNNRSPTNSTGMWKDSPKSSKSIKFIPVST

[26] = biological target: Neuropeptide Y receptor type 1 (Homo sapiens, UniProt P25929); assay: Displacement of [125I]peptide YY from human recombinant Y1 receptor expressed in […] cell
[27] = Displacement of [125I]VIP from human recombinant VIP receptor expressed in H recombinant CHO cells; type: cell-based
[28] = biological target: 5-hydroxytryptamine receptor 2A (Homo sapiens, UniProt P28223); assay: Displacement of [3H]Ketanserin from human recombinant 5HT2A receptor expressed in HEK293 cells; type: cell-based
Chain of 5-hydroxytryptamine receptor 2A (P28223 whole entry): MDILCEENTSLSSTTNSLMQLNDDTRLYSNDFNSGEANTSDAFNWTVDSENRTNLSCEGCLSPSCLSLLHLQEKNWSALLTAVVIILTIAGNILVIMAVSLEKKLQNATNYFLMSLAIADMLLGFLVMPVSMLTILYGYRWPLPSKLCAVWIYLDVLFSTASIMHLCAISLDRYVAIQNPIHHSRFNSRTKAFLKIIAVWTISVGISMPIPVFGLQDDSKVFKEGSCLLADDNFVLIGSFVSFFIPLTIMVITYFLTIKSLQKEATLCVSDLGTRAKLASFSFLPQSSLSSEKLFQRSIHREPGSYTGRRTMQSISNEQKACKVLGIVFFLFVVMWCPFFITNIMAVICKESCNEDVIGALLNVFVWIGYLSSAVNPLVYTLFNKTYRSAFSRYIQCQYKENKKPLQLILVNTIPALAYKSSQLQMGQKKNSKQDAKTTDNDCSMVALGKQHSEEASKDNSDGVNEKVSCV

Adenosine receptor A3 = Adenosine receptor A3 (Homo sapiens, UniProt P0DMS8); assay: Displacement of [3H]AB-MECA from human recombinant A3 receptor expressed in HEK293 cells; type: cell-based
D(2) dopamine receptor = D(2) dopamine receptor (Homo sapiens, UniProt P14416); assay: Displacement of [3H]spiperone from human recombinant dopamine D2S receptor expressed in HEK293 cells; type: cell-based
Chain of D(2) dopamine receptor (P14416 whole entry): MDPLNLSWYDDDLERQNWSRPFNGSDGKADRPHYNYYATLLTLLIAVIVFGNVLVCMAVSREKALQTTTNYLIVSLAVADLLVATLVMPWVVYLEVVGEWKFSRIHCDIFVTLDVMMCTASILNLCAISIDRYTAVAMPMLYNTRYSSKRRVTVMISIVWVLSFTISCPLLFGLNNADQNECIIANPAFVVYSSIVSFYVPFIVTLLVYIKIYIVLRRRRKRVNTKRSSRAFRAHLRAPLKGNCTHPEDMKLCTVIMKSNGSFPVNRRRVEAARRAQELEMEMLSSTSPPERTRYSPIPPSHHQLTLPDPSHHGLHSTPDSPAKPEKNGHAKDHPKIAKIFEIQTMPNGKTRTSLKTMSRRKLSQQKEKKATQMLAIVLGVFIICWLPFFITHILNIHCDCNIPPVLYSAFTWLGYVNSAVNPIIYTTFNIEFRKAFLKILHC

[29] = biological target: Muscarinic acetylcholine receptor M2 (Homo sapiens, UniProt P08172); assay: Displacement of [3H]AF-DX 384 from human recombinant muscarinic M2 receptor expressed in CHO cells; type: cell-based
Histamine H2 receptor = Histamine H2 receptor (Homo sapiens, UniProt P25021); assay: Displacement of [125I]APT from human recombinant histamine H2 receptor expressed in CHO cells; type: cell-based
[30] = biological target: Neuropeptide Y receptor type 2 (Homo sapiens, UniProt P49146); assay: Displacement of [125I]peptide YY from human recombinant Y2 receptor expressed in KAN-TS cells; type: cell-based
Thromboxane A2 receptor = Thromboxane A2 receptor (Homo sapiens, UniProt P21731); assay: Displacement of [3H]SQ 29548 from human recombinant TXA2 receptor expressed in HEK293 cells; type: cell-based
[31] = biological target: C-X-C chemokine receptor type 2 (Homo sapiens, UniProt P25025); assay: Displacement of [125I]IL-8 from human recombinant CXCR2 receptor expressed in HEK293 cells; type: cell-based
[32] = biological target: Transient receptor potential cation channel subfamily V member 1 (Mus musculus, UniProt Q704Y3); assay: Inhibition of mouse TRPV1 receptor
Cannabinoid receptor 1 = Cannabinoid receptor 1 (Mus musculus, UniProt P47746); assay: Inhibition of mouse brain CB1 receptor
[33] = biological target: 5-hydroxytryptamine receptor 7 (Homo sapiens, UniProt P34969); assay: Displacement of [3H]LSD from human recombinant 5HT7 receptor expressed in CHO cells; type: cell-based
[34] = biological target: 5-hydroxytryptamine receptor 6 (Homo sapiens, UniProt P50406); assay: Displacement of [3H]LSD from human recombinant 5HT6 receptor expressed in CHO cells; type: cell-based
[35] = biological target: Muscarinic acetylcholine receptor M1 (Homo sapiens, UniProt P11229); assay: Displacement of [3H]pirenzepine from human recombinant muscarinic M1 receptor expressed in CHO cells; type: cell-based
Cannabinoid receptor 2 = Cannabinoid receptor 2 (Mus musculus, UniProt P47936); assay: Inhibition of mouse brain CB2 receptor
Chain of Cannabinoid receptor 2 (P47936 whole entry): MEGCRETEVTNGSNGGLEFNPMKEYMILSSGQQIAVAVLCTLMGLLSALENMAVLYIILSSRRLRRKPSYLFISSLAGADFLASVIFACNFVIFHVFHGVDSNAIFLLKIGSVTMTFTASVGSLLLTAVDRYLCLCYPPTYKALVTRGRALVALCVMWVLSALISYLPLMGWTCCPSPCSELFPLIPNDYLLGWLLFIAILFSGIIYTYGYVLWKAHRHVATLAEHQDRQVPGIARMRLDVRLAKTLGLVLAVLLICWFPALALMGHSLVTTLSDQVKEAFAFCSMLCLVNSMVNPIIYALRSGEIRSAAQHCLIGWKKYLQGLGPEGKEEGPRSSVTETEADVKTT

[36] = biological target: Adrenergic receptor alpha-1 (Rattus norvegicus, UniProt P15823+P23944+P43140); assay: Displacement of [3H]prazosine from alpha1 receptor in rat cerebral cortex; type: tissue-based
[37] = biological target: C-C chemokine receptor type 1 (Homo sapiens, UniProt P32246); assay: Displacement of [125I]MIP-1a from human recombinant CCR1 receptor expressed in HEK293 cells; type: cell-based

IC50 [1]: > 1 µM
SMILES: C/C(=N\OC(=O)Nc1cccc2ccccc12)c1ccc(C2CCCCC2)cc1

SMILES: C/C(=N\OC(=O)Nc1ccccc1)c1cccc(-c2cccs2)c1
IC50 [2]: > 10 µM
IC50 [3]: > 10 µM
IC50 [4]: 1 µM
IC50 [5]: > 10 µM
IC50 [6]: > 10 µM
IC50 [1]: 0.008 µM
IC50 (D(1A) dopamine receptor): > 10 µM
IC50 [7]: > 10 µM
IC50 [8]: > 10 µM
IC50 [9]: > 10 µM
IC50 (Adenosine receptor A1): > 10 µM
IC50 [10]: > 10 µM
IC50 (Galanin receptor type 2): > 10 µM
IC50 [11]: 1 µM
IC50 [12]: > 10 µM
IC50 (Endothelin-1 receptor): > 10 µM
IC50 (Histamine H1 receptor): > 10 µM
IC50 [13]: > 10 µM
IC50 (Melanocortin receptor 4): > 10 µM
IC50 [14]: 1 µM
IC50 (Adenosine receptor A2a): > 10 µM
IC50 [15]: > 10 µM
IC50 [16]: > 10 µM
IC50 [17]: > 10 µM
IC50 [18]: > 10 µM
IC50 (Substance-K receptor): > 10 µM
IC50 [19]: > 10 µM
IC50 (B2 bradykinin receptor): > 10 µM
IC50 (Mu-type opioid receptor): > 10 µM
IC50 [20]: > 10 µM
IC50 (Neuromedin-K receptor): > 10 µM
IC50 [21]: > 10 µM
IC50 [22]: 1 µM
IC50 [23]: 0.1 µM
IC50 [24]: 1 µM
IC50 (Nociceptin receptor): > 10 µM
inhibition [25]: Active
IC50 (Vasopressin V1a receptor): > 10 µM
IC50 [26]: > 10 µM
IC50 [27]: > 10 µM
IC50 [28]: > 10 µM
IC50 (Adenosine receptor A3): 1 µM
IC50 (D(2) dopamine receptor): > 10 µM
IC50 [29]: > 10 µM
IC50 (Histamine H2 receptor): > 10 µM
IC50 [30]: > 10 µM
IC50 (Thromboxane A2 receptor): > 10 µM
IC50 [31]: > 10 µM
IC50 [32]: > 10 µM
IC50 (Cannabinoid receptor 1): > 10 µM
IC50 [33]: > 10 µM
IC50 [34]: > 10 µM
IC50 [35]: > 10 µM
IC50 (Cannabinoid receptor 2): 10 µM
IC50 [36]: > 10 µM
IC50 [37]: > 10 µM
